NPY-Y1 PAM-ag: potentiates or activates human NPY-Y1 receptor | P25929 | NPY-Y1 expressing cells, potentiator/agonist activation | AID 1304 | activation, % at 3.6 µM | actives 0.37% (n = 220,000); in the data active = activation above about 33%, passing the limit was not always enough;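 note: cells stimulated with NPY at EC10 then isoproterenol at EC100; 0% = low agonist plus stimulus and 100% = saturating agonist plus stimulus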
Target sequence (P25929 whole entry, looked up): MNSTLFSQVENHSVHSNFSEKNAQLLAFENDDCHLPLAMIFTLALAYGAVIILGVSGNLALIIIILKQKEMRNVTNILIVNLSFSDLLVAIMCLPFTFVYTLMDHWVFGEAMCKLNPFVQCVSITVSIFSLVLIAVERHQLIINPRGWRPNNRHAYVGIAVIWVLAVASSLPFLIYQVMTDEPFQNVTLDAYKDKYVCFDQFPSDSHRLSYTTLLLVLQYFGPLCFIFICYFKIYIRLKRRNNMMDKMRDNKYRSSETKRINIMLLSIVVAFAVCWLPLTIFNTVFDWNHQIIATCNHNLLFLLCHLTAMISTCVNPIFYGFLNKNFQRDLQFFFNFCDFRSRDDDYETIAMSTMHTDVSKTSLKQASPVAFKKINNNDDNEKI
NPY Y2 blocker: NPY-Y2 (human) receptor antagonism; inhibition, % at 2.7 µM; P49146; AID 793; NPY-Y2 expressing cells, antagonist mode; actives 0.99% (n = 140,000); in the data active = inhibition above about 17%;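 note: 0% = vehicle with agonist challenge and 100% = reference antagonist with challenge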
NPY-Y1 antag: blocks the human neuropeptide Y Y1 receptor; inhibition, % at 3.6 µM; AID 1040; actives 1% (n = 200,000); HEK293-CNG Y1 cells, membrane potential fluorescence; NPY at EC95, then isoproterenol;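 active = inhibition above the campaign mean inhibition of all tested compounds plus 3 SD, cut at about 20% in these data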;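 note: 0% = DMSO wells given NPY plus isoproterenol and 100% = isoproterenol alone without NPY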
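System: HEK293 cells with Y1 receptor plus CNG channel / Probe or stimulus: NPY 25 nM then isoproterenol 1 µM plus Ro 20-1724 25 µM / Compound: one concentration, 3.6 µM, in 0.4% DMSO / Schedule: compound incubation 1 h at room temperature, readout 45 min post-stimulation / Measured by: membrane potential fluorescence / Read-out: % inhibition of NPY effect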
PGE2 EP2 inh: blocks the human prostaglandin E2 receptor EP2 | P43116 | C6 glioma cells expressing human EP2, cAMP TR-FRET; cells stimulated with saturating PGE2 | inhibition, % at 25 µM | actives 0.52% (n = 260,000) | AID 1422;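 active = percent inhibition above 40 after rounding to a whole number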;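 note: rat C6 glioma host cells with rolipram phosphodiesterase inhibitor present; the protocol text gives 20 µM as final concentration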
NPY-Y2 PAM-ag: potentiates or activates human NPY-Y2 receptor; P49146; cells expressing NPY-Y2, potentiator/agonist read-out; activation, % at 3.6 µM; actives 0.45% (n = 220,000); AID 1359; in the data active = activation above about 27%;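 note: cells stimulated with NPY near EC25 plus isoproterenol at EC100; 0% = vehicle plus submaximal agonist and 100% = vehicle plus saturating agonist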
EP2 modulator: EP2 receptor (human) modulation; actives 0.83% (n = 260,000); induction, % at 25 µM; EP2-expressing cells, cAMP HTRF FRET, PGE2 co-stimulation; P43116;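 active = compounds whose cAMP rise, as percent of the full-agonist control response, exceeds 60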;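 note: rat C6 glioma line stably carrying human EP2 under a CMV promoter; the protocol text gives 20 µM as final concentration; 100% = response of wells given 1 µM PGE2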
Active calls of the source: *; . = no result shown. Shown are actives, neighbours in structure and some others; about 2.8% of the full set was active somewhere.

SMILES	NPY-Y1 PAM-ag	NPY Y2 blocker	NPY-Y1 antag	PGE2 EP2 inh	NPY-Y2 PAM-ag	EP2 modulator
CC(=O)O[C@H]1CC[C@@]2(C)C(=CC[C@H]3[C@H]2CC[C@]2(C)[C@@H]4[C@@H](C)[C@]5(CC[C@H](C)CN5)O[C@@H]4C[C@@H]32)C1	.	.	.	45*	.	11
O=C(c1cc2c(s1)-c1ccccc1OC2)N1CCN(c2ccccc2)CC1	-26	11	11	28	-16	-53
CNC(=S)N1CCC(C(=O)c2ccc(F)cc2)CC1	.	.	.	11	.	-20
Cc1ccc(/C=C/C(=O)c2ccc(Br)cc2)o1	.	.	.	95*	.	-107
CCc1ccc2[nH]c(=O)c(CN(Cc3cccs3)S(=O)(=O)c3ccccc3F)cc2c1	.	.	.	9	.	-47
CC(=O)Nc1ccc(C(=O)CSc2cc(C)c3cccc(C)c3n2)cc1	-5	6	3	6	17	13
O=C(Nc1ccc(N2CCCC2)cc1)c1ccccc1F	12	0	0	23	4	15
O=C1C(Cl)=C(Nc2ccc(S(=O)(=O)Nc3ccccn3)cc2)C(=O)c2ccccc21	.	.	.	107*	.	-63
CCCc1c(-c2ccc(O)cc2)nn(-c2ccc(O)cc2)c1-c1ccc(O)cc1	.	.	.	100*	.	-22
Cc1cccc(Nc2nc(N)c([N+](=O)[O-])c(N3CC(C)CC(C)C3)n2)c1 (centres undefined)	36	0	-6	5	12	63*
NNC(=O)CN1C(c2ccc(Br)cc2)=Nc2ccc(Br)cc2C1c1ccccc1 (centres undefined)	-6	2	6	10	-3	5
O=C1c2ccccc2-c2onc3ccc(NCc4ccco4)c1c23	53*	6	-6	32	53*	-26
Cc1ccc(NS(=O)(=O)c2ccc(OCC(=O)Nc3cccc([N+](=O)[O-])c3)c(C)c2)cc1	44*	-5	-16	3	28	-28
Cc1cc2cc3c(cc2nc1SCC(=O)NC1CCCCC1)OCO3	.	.	.	10	.	29
CC(C)(C)N(Cc1cc2ccccc2[nH]c1=O)C(=O)c1ccco1	-6	.	-5	7	-8	-4
CN1CCc2cccc3c2C1Cc1ccc(O)c(O)c1-3 (centres undefined)	.	.	.	60*	.	-48
O=C(CC1CCCCC1)OCn1nnc2ccccc2c1=O	107*	1	0	25	103*	30
COc1ccc(-c2cc(C(F)(F)F)nc(SCCC(=O)N3CCCCCC3)n2)cc1	.	.	.	8	.	-21
CC(C)[C@H]1CN(Cc2ccco2)CCN1C(=O)c1cscn1	.	.	.	.	.	-31
CCNC(=O)CON=C1c2ccccc2-c2ccccc21	-5	3	4	10	1	10
COc1cccc(OC)c1C(=O)Nc1ccc(NC(=O)c2cccs2)cc1	.	.	.	7	.	-66
CCCCC[C@@H](O)[C@@H]1C(=O)O[C@@H](C)[C@@H](O)C=C/C=C\C=CC=C/C=C(/C)[C@H](O)C[C@H](O)C[C@H](O)C[C@H](O)C[C@H](O)C[C@H](O)C[C@@H]1O	.	.	.	50*	.	23
CC(/C=C\c1ccccc1)=C/C(=O)O	-40	.	.	2	-34	-8
O=C(O)c1cc([N+](=O)[O-])ccc1Nc1ccccc1	-17	0	4	12	-3	-6
COc1ccc(Cn2cnc3c(N)c(C)c(C)cc32)cc1	1	.	6	6	13	2
SMILES	NPY-Y1 PAM-ag	NPY Y2 blocker	NPY-Y1 antag	PGE2 EP2 inh	NPY-Y2 PAM-ag	EP2 modulator
CCc1cc2ccc(OC)cc2nc1SCC(=O)Nc1ccccc1C	.	.	.	14	.	80*
N#C/C(C(N)=O)=c1/ccc2c(c1)N1C3=C(CCCC3)CC3CCCCC31N=2 (centres undefined)	51*	-13	-27	11	47*	27
CCCn1c(=N)n(CC(O)COc2cccc(C)c2)c2ccccc21 (centres undefined)	-25	42*	26*	13	-33	-42
CC1CCN(S(=O)(=O)c2cccc(C(=O)N(Cc3ccccc3)c3ccccn3)c2)CC1	-14	.	22*	0	-17	-4
Fc1ccc(Cn2cccc2C2=NC(c3ccccc3)CO2)cc1 (centres undefined)	-4	.	6	1	11	61*
COc1ccc2c(c1)CN([C@H](C)[C@@H]1CC[C@@H]3[C@H]4CC[C@H]5C[C@@H](O)CC[C@]5(C)[C@@H]4CC[C@]31C)CO2	.	.	.	61*	.	-25
